From PubChem BioAssay
SENP1 inh = human SENP1 catalytic domain inhibitors, primary screen, biochemical, FRET, uHTS; recombinant SENP1 catalytic domain, CyPet-SUMO1-YPet FRET cleavage; Sentrin-specific protease 1 (Homo sapiens), Q9P0U3; inhibition, % at 10 µM; 360,000 compounds, 0.21% hits; AID 624204, 2012;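 active = inhibition at least 30% at 10 µM, raw YFP signal under a set limit, fluorescence ratio 0.5 to 1.5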
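Test system: recombinant human SENP1 catalytic domain, His6-tagged / Medium: pH 8 Tris buffer with EDTA, NaCl, BME, BSA, NP40, catalase / Also added: SUMO1 FRET substrate flanked by Cypet and Ypet, 25 nM / Times: 50 min reaction at room temperature / Signal: FRET, CFP and YFP emission / Control set: no-enzyme low control and enzyme-plus-DMSO high control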
Platelet DG rel = inhibitors of platelet dense granule secretion, primary screen, cell-based, MLPCN, human platelets; human platelet-rich plasma, SFLLRN dense granule ATP release, luminescence; 300,000 compounds, 0.22% hits; inhibition, %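 (compounds screened at 7.5 µM in platelet-rich plasma)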; AID 1663, 2009;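 active = mean replicate score, as percent of positive control, at or above 50; inconclusive = mean below 50 but at least one replicate at or above 50; inactive = mean and every replicate below 50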
VLA-4 inh = inhibition in human VLA-4 binding assay, primary screen, VLA-4 allosteric modulator project, MLPCN library, flow cytometry, VLA-4 expressing cells; Integrin alpha-4 (Homo sapiens), P13612; ligand binding flow cytometry; inhibition, % (about 7 µM as worked out from the volumes in the protocol); 330,000 compounds, 0.2% hits; AID 2557, 2010; in the data active = inhibition above about 50%
Myeloid diff 2 = induction of myeloid progenitor differentiation, primary screen, cell-based, flow cytometry, MLPCN library; ER-HoxA9 myeloid progenitors, lysozyme-GFP differentiation; calls only at 10 µM; 360,000 compounds, 1% hits;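 active = normalized GFP-positive differentiation at or above the plate's own cutoff, the solvent-only control mean plus 3 SD; inconclusive = no clear call, values can overlap the other calls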;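 note: cells exposed to compound for four days before flow analysis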
Each line names hits and unclear results; the compound was inactive in the other large screens. Shown are actives, neighbours in structure and some others; about 1.5% of the full set was active somewhere.

COc1ccc(C(=O)NN=C2CCCC2)cc1	Myeloid diff 2 active
COC(=O)[C@]1(Cc2ccccc2)N[C@H](CN(C)C(=O)C2CCCCC2)[C@@H]2C(=O)N(C)C(=O)[C@@H]21	none (no result: Platelet DG rel)
COC(=O)C1=CNC=C(C(=O)OC)C1c1ccccc1Cl	none (no result: Platelet DG rel)
O=C(Cc1ccc(Cl)cc1)Nc1cccc(C(=O)Nc2ccccc2C(=O)O)c1	none
O=C1CC(/C=C/c2ccccn2)=Nc2ccccc2N1	none
NNC(=O)c1cc2c(N3CCC(Cc4ccccc4)CC3)ncnc2s1	Myeloid diff 2 active
CCn1c2ccccc2c2cc(NC(=O)CSc3nnc(-c4ccccc4)o3)ccc21	Myeloid diff 2 active
O=C(Nc1ccc(N2CCCCC2)cc1)c1ccccn1	Platelet DG rel 75 (no result: Myeloid diff 2)
COc1ccc(-c2nn(-c3ccccc3)cc2N)cc1	Myeloid diff 2 active
CCCCCNC(=O)c1ccc2c(=O)[nH]c3c(C(=O)NCC4CCCO4)sc(=S)n3c2c1 (stereo not given)	SENP1 inh 52
COc1ccc(-c2ccc(SC)nn2)cc1	Platelet DG rel 57
CC(OC(=O)Cc1c[nH]c2ccccc12)C(=O)NC1CCCCC1C (stereo not given)	none (no result: Platelet DG rel)
Cc1ccc(-c2cnn(-c3ccccc3)c2N)cc1	Platelet DG rel 52
Cc1cccc(NC(=O)c2cc(S(=O)(=O)N3CCCCC3)ccc2Cl)n1	none (no result: Platelet DG rel, VLA-4 inh)
Nc1ccccc1SCC(=O)Nc1ccc2c(c1)OCO2	none
COC(=O)Cc1c(C)c2ccc(OCC(=O)N3CCCC(C)C3)c(C)c2oc1=O (stereo not given)	none
Cc1ccnc(N2C(=O)c3ccccc3C2Nc2cccc(C)c2C)c1 (stereo not given)	none
Cn1c(CCC(=O)O)nc2cc(S(=O)(=O)N3CCCC3)ccc21	none (no result: Platelet DG rel)
CCOC(=O)C(=O)N(C)c1c(CC)nc2c(OCc3ccccc3OC)cccn12	none (no result: Platelet DG rel, VLA-4 inh)
COC(=O)c1ccc(CSc2nc3c(c(=O)n2-c2ccc(Br)cc2)SCC3)o1	Myeloid diff 2 active
O=C(c1cnn2c(C(F)(F)F)cc(-c3ccccc3)nc12)N1CCCc2ccccc21	none
CCN(CC)c1ccc2cc(-c3nc(-c4cc5ccccc5oc4=O)cs3)c(=O)oc2c1	Myeloid diff 2 active (no result: Platelet DG rel, VLA-4 inh)
O=C(NCc1ccccc1)c1ccc2c(=O)[nH]c3c(C(=O)NCC4CCCO4)sc(=S)n3c2c1 (stereo not given)	SENP1 inh 38
COc1ccc(/C=C2\C(=O)NCC(=O)N2C)cc1	Myeloid diff 2 active
CCCCc1ccc(NC(=S)N2CCC(O)CC2)cc1	Myeloid diff 2 active
COc1cccc(-c2cnc(C(O)c3c(C)cccc3C)[nH]2)c1 (stereo not given)	none (no result: Platelet DG rel, VLA-4 inh)
N#C/C(=C(/O)COC(=O)c1ccc(C#N)cc1)c1nc2ccccc2s1	Myeloid diff 2 active
O=C(c1nn2c(C(F)(F)F)cc(-c3cccs3)nc2c1Cl)N1CCCc2ccccc21	Myeloid diff 2 active
O=C(CCCN1C(=O)/C(=C/c2ccccc2Cl)SC1=S)NNC(=O)c1ccccc1	none
Cc1cc(Oc2ccccc2)nc(SCC(=O)Nc2ccc(Cl)c(Cl)c2)n1	none
CCOC(=O)C1=C(C)NC(=O)NC1c1ccc(N2CCC(c3ccccc3)=N2)cc1 (stereo not given)	Myeloid diff 2 active
CCC/C(C#Cc1cc(OC)cc(OC)c1)=C1/c2ccccc2C(=O)N1c1ccccc1	none (no result: Platelet DG rel)
COc1ccc(/C=N/NC(=O)c2ccc(CSc3nc(C)cc(C)n3)cc2)cc1O	none
CC(Oc1ccc(Br)cc1)C(=O)NC1CCN(Cc2ccccc2)CC1 (stereo not given)	none
O=C(O)CC(c1ccc(F)cc1F)N1Cc2ccccc2C1=O (stereo not given)	none
CCN(c1ccc(N=Cc2c(O)n(Cc3ccc(OC)cc3)c(=O)c3ccccc23)cc1)C(C)C	Myeloid diff 2 active (no result: Platelet DG rel, VLA-4 inh)
N#Cc1cc2ccccc2nc1SCC(=O)Nc1ccccc1N1CCOCC1	none
CN1C(=O)NC(c2ccccc2[N+](=O)[O-])C2=C1CCCC2=O (stereo not given)	Myeloid diff 2 active
Cc1nnc(NC(=O)CCC(=O)NC2CCCCCCC2)s1	none
CC(O)C(NS(=O)(=O)c1ccc(Cl)cc1)C(=O)OCC(=O)c1c[nH]c2ccccc12 (stereo not given)	none
